Sampled rows, rich in hits. Any-hit rate of the full collection: about 3.8%.
ARNT TACC3 PPI: disrupts binding between human ARNT and TACC3. Q9Y6A5. actives 0.66% (n = 390,000). inhibition, % at 9.99 µM. AlphaScreen His-ARNT PAS-B/GST-TACC3 binding, luminescence; TACC3 fragment carries E629A point mutation;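 active = mean inhibition of replicates at least 50% and at least half of replicates each reaching 50%; inconclusive = half or more replicates reach 50% but mean below 50%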;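 note: 0% = complete ARNT plus TACC3 wells and 100% = ARNT alone without TACC3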
XiGFP reactiv: X-chromosome reactivation activator. XiGFP mouse fibroblasts, % GFP-positive cells imaging, 3 d; cells co-treated with 5-aza-dC sensitizer; scaled so ellipticine positive control = 100%. activation, % at 7.58 µM. actives 0.055% (n = 360,000). AID 743238;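 active = mean normalized replicate activation at least 10% and every replicate at or above 10%; inconclusive = only one of the two criteria met; inactive = mean below 10% and not all replicates reach 10%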;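 note: 0% = median of on-plate neutral control wells and 100% = ellipticine 6 µM median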
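Assay system: SV40-immortalized XiGFP fibroblast cells, line 68-5-11; buffer or medium: DMEM plus 5-aza-dC sensitizer; compound: one concentration, pinned; timing: compounds 3 days, fix/stain 15 min at room temperature; benchmarks: positive control ellipticine, 6 µM final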
SIRT5 inh: blocks human SIRT5 desuccinylation of peptide; inhibition, % at 15 µM; actives 1.1% (n = 330,000); Q9NXA8; Purified SirT5, succinyl-peptide AMC, trypsin-coupled fluorescence; in the data active = inhibition above about 15%; inconclusive = no clear call, values can overlap the other calls
Target sequence (Q9NXA8 whole entry, looked up): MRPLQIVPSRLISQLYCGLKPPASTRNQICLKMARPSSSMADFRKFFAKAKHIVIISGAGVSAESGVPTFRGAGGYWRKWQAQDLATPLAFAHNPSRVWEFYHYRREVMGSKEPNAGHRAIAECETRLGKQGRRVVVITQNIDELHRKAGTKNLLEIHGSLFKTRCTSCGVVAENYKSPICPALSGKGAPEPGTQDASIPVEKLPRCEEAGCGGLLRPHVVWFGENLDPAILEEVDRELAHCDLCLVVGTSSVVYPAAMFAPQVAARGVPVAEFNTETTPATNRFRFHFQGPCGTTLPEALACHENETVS
DENV2 CPE: DENV2-induced cell death inhibition. actives 1.7% (n = 350,000). DENV2-infected cells, cytopathic effect rescue, plate reader. CPE inhibition, % at 9.99 µM; in the data active = CPE inhibition above about 20%, passing the limit was not always enough; inconclusive = no clear call, values can overlap the other calls; tested in BHK-21 cells;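 note: 0% = median of neutral control wells and 100% = median of positive control wells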
FGF22 binding: binders of recombinant human FGF22 by thermal shift | AID 651658 | Q9HCT0 | SYPRO orange fluorescence; percent of sucrose octasulfate shift, DMSO zero | actives 1.5% (n = 340,000) | activity (Tm shift, normalised), % at 9.99 µM;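 active = mean Tm shift, scaled 0 neutral to 100 positive control, at about 1.3% or above, every replicate too, limit read from the data; inconclusive = no clear call, values can overlap the other calls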
Target sequence (Q9HCT0 whole entry, looked up): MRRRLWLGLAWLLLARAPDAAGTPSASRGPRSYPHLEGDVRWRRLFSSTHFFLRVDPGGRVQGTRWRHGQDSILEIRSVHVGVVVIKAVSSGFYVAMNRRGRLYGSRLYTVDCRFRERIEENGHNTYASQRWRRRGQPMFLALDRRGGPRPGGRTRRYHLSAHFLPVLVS
FN deposition inh: fibronectin deposition inhibition. AH1F fibroblasts, Alexa488-fibronectin deposition fluorescence, overnight. inhibition, % at 12.6 µM. actives 0.086% (n = 350,000). AID 743247;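 active = mean inhibition across replicates of 30% or more, regardless of how many single replicates reach that level; inconclusive = mean under 30% yet at least half of replicates reach 30%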;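 note: positive control wells lacked labelled fibronectin entirely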
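Assay system: AH1F fibroblasts assembling fluorescent fibronectin matrix; Amount: 10000 AH1F cells per well; Buffer or medium: DMEM, 2% serum; Probe or stimulus: Alexa488-fibronectin, 24 nM final in well; Doses: single compound dose, delivered by pin transfer; Incubation: 1 h adhesion, overnight exposure; Measured by: fluorescence 485/525 nm; Read-out: fibronectin deposition inhibition.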
ARNT Alpha ctr: interferes with AlphaScreen signal, flagging false ARNT-TACC3 hits | shares compounds with ARNT TACC3 PPI | His-ARNT PASB-GST AlphaScreen artifact counter-screen, luminescence | AC50, µM (top dose mostly 68 µM), for the others: top-dose activity change, negative = signal decrease | actives 50% (n = 1,200) | AID 651705;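 active = every separate test run was called active for a drop in luminescence, with AC50 within twice the top valid dose, actives reach about 71 µM in these data; inconclusive = the separate test runs disagree in their calls; inactive = all runs inactive, including signal change in the wrong direction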
* hit, by the source's call; ? = inconclusive; . = no result given; [ ] = remark or other dose.

SMILES	ARNT TACC3 PPI	XiGFP reactiv	SIRT5 inh	DENV2 CPE	FGF22 binding	FN deposition inh	ARNT Alpha ctr
CCc1nn2c(N)c(/C=C3\C=Nc4ccccc43)c(=O)nc2s1	.	0.1	0.8	-0.1	0.3	-10.9	.
CCCN(CCC)c1nc(-c2ccccn2)nc2ccccc12	59.7*	0.7	1.3	0.6	-0.2	-4.5	-30.9%
C=C1c2cccc(O)c2C(=O)C2C(=O)[C@]3(O)C(=O)C(C(N)=O)C(=O)[C@@H](N(C)C)[C@@H]3[C@@H](O)[C@H]12 (some centres not stated)	54.3*	-0.1	45.7*	-5.7	-0.2	.	-18.6%
Cc1cc(C)cc(N(C(=O)c2sc(C)nc2C)C(C(=O)NCc2ccco2)c2ccccc2)c1 (configuration not stated)	3.3	.	-2.3	5.3	0.2	.	.
CC(C)C(=O)Nc1ccc2c(c1)C(=O)N(C)[C@@H]1CC[C@H](CC(=O)NCc3ccccc3)O[C@@H]1CO2	-1.8	-0.1	8.7	3.3	0.3	9.6	.
Cc1[nH][nH]c(=O)c1C(c1ccc(Cl)cc1)c1c(C)[nH][nH]c1=O	17.9*	0.1	2.4	7.0	-0.3	-6.2	5.0%
CC(=O)NC(c1ccc2ccccc2c1)c1ccc2cccnc2c1O (configuration not stated)	61.7*	0.0	1.5	-2.8	0.0	-10.6	15.3µM*
CCCCCCNc1cc2n(c(=O)n1)CCc1cc(OC)c(OC)cc1-2	57.9*	.	.	.	.	6.2	-29.7%
O=C(N/N=C/c1c(O)ccc2ccccc12)c1ccc(CO)nc1	58.7*	0.0	2.8	4.4	0.2	14.5	67.3µM*
O=C(CN1CC(=O)Oc2ccccc21)NCc1ccco1	61.3*	.	.	.	.	.	19.3µM*
CCOC(=O)c1cnc(-n2[nH]c(C)cc2=O)[nH]c1=O	69.8*	0.1	6.8	7.0	-0.1	-5.1	12.7µM*
COc1ccc(NC(=O)N(C)C[C@@H]2OCCCC[C@@H](C)Oc3ccc(NS(=O)(=O)c4ccc(F)cc4)cc3C(=O)N([C@@H](C)CO)C[C@H]2C)cc1	2.1	0.1	2.9	-0.7	-0.5	.	.
CCOc1ccc(CCNC(=O)C2CC(=O)N(CCc3ccccc3)C2)cc1OCC (configuration not stated)	-2.3	0.1	5.8	-1.2	-0.4	-13.4	.
NC(=S)c1cc2ccc(O)cc2oc1=O	2.6	.	.	.	.	.	.
CCOc1ccc(N(CC(=O)Nc2ccc(OC)cc2OC)S(=O)(=O)c2c(C)[nH]c(=O)[nH]c2=O)cc1	57.7*	0.2	1.8	-2.3	0.0	1.2	10.4µM*
C[C@H]1CN([C@@H](C)CO)C(=O)c2cccc(NS(=O)(=O)c3ccc(Cl)cc3)c2O[C@H]1CN(C)C(=O)Nc1ccc(F)cc1	-7.4	-0.1	2.4	-9.3	-0.4	.	.
COc1ccc(S(=O)(=O)N2CCOCC2)cc1NC(=O)CSc1nc(C)c(C)c(C)n1	5.5	0.4	.	?	-0.1	.	.
C[C@H](CO)N1C[C@H](C)[C@@H](CN(C)Cc2ccc3c(c2)OCO3)OCCCC[C@H](C)Oc2ccc(NC(=O)NC3CCCCC3)cc2C1=O	0.6	0.0	12.7	0.9	-0.4	.	.
C[C@H]1CN([C@@H](C)CO)C(=O)c2cccc(NC(=O)c3ccncc3)c2O[C@H]1CN(C)C(=O)Nc1ccccc1	5.4	0.1	-0.1	16.5	0.0	3.7	.
O=C(C[C@H]1C[C@@H]2c3cc(NC(=O)C4CCC4)ccc3O[C@@H]2[C@H](CO)O1)NCC1CC1	12.1	0.0	0.7	1.5	-0.1	-1.6	.
CN1CCN(C(=O)C[C@H]2CC[C@@H]3[C@H](COC[C@H](O)CN3Cc3cccc(Cl)c3)O2)CC1	-0.4	0.0	0.9	2.5	0.0	-3.3	.
c1ccc(-c2nnc(-c3ccccn3)nc2N2CCN(c3ccncc3)CC2)cc1	.	.	.	.	.	.	2.14µM*
O=C(CSc1ccc2nnc(-c3ccccn3)n2n1)Nc1ccc(F)cc1F	53.0*	0.0	4.0	0.5	0.0	1.4	-33.8%
C=CCN1c2ccccc2[C@]23C[C@@H](C(=O)OC)N(C(=O)c4cccs4)C2=NC(C(=O)OC)=C(C(=O)OC)[C@H]13	4.8	0.0	2.0	-4.2	0.2	-1.4	.
c1cncc(-c2nc(NCCCn3ccnc3)c3ccccc3n2)c1	63.3*	-0.1	-2.0	.	0.1	.	66.4µM*
O=C(C[C@H]1C=C[C@@H](NC(=O)Nc2ccccc2)[C@@H](CO)O1)NCc1ccccn1	34.5*	-0.4	-2.7	13.2	-0.2	.	-8.4%[42 µM]
